Test results: ChEMBL document CHEMBL4038313, “Expanding the Antiviral Spectrum of 3-Fluoro-2-(phosphonomethoxy)propyl Acyclic Nucleoside Phosphonates: Diamyl Aspartate Amidate Prodrugs” (J Med Chem, 2017)

What was measured:
[1] = Selectivity index, ratio of CC50 for human PHA-stimulated PBMC to IC50 for CXCR4-tropic HIV-1 NL4-3 infected in human PHA-stimulated PBMC
[2] = Cytotoxicity against human TZM-bl cells assessed as cell viability by tetrazolium dye assay; format: cell-based
[3] = system: Human immunodeficiency virus 1; assay: Antiviral activity against CXCR4-tropic HIV-1 NL4-3 infected in human PHA-stimulated PBMC assessed as inhibition of viral replication by measuring reduction in p24 antigen production preincubated with cells for 30 mins followed by viral infection measured on day 10 post infection in presence of IL-2 by ELISA; format: functional; settings: Human immunodeficiency virus 1, NL4-3
In short: (§1)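 PBMCs stimulated with 2 μg/mL PHA for 3 days at 37 °C, then 5 × 10^5 cells/ml preincubated 30 min at 37 °C with serial compound dilutions plus 2 ng/mL IL-2. Infected with 1500 pg/well HIV-1 BaL or 500 pg/well other isolates. IL-2 re-added on days 3 and 6. Supernatant p24 Ag measured by ELISA at day 10. EC50 is 50% inhibition of replication.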

Hepatitis B virus = assay: Antiviral activity against HBV ayw1 infected in human HepG2(2.2.15) cells assessed as reduction in viral replication by measuring extracellular viral DNA copy number after 6 days by real-time qPCR method; format: functional, cell-based; settings: ayw1, HepG2 2.2.15, 144 h
In short: (§2)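 HepG2.2.15 cells (two copies of HBV ayw1 genome), 1.5 × 10^4/well in DMEM with 2% FBS and 380 μg/mL G418. After 16–24 h, compound added in triplicate, medium with compound renewed at day 3. Supernatant collected at day 6, Pronase-treated, and extracellular HBV DNA measured by TaqMan qPCR (precore/core) against an HBV DNA standard curve. EC50/EC90 derived; CC50 by MTS uptake.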

[4] = Selectivity index, ratio of CC50 for human TZM-bl cells to EC50 for CCR5 tropic HIV1 BaL infected in human TZM-bl cells; format: toxicity, cell-based; settings: read-out: Ratio CC50/EC50
[5] = system: Human immunodeficiency virus 1; assay: Antiviral activity against CXCR4-tropic HIV-1 NL4-3 infected in human TZM-bl cells assessed as inhibition of virus-induced cytopathic effect preincubated with cells for 30 mins followed by viral infection measured after 48 hrs in presence of p-24 HIV-1 Ag by luciferase reporter gene assay; format: functional, cell-based; settings: Human immunodeficiency virus 1, NL4-3, TZM-bl
In short: (§3)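 TZM-bl cells, 1 × 10^4 per well in DMEM with 10% FBS and 10 mM […], incubated 30 min at 37 °C with compound. Then HIV-1 NL4.3 (X4) or BaL (R5) added at 100 pg p24 Ag per well. After 48 h, cells lysed with luciferase substrate. Tat-induced luminescence read after 10 min dark incubation as a measure of replication.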

[6] = system: Human immunodeficiency virus 1; assay: Antiviral activity against CCR5 tropic HIV1 BaL infected in human PHA-stimulated PBMC assessed as inhibition of viral replication by measuring reduction in p24 antigen production preincubated with cells for 30 mins followed by viral infection measured on day 10 post infection in presence of IL-2 by ELISA; format: functional; settings: Human immunodeficiency virus 1, BaL; in short: as §1
[7] = Cytotoxicity against human HepG2.2.15 cells assessed as cell viability by tetrazolium dye uptake assay; format: cell-based, HepG2 2.2.15
In short: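 HepG2.2.15 cells (two integrated copies of HBV ayw1 genome) were seeded at 1.5 × 10^4 cells/well in DMEM with 2% FBS, 380 μg/mL G418, glutamine, antibiotics and nonessential amino acids. After 16−24 h, medium with various compound concentrations was added in triplicate and renewed on day 3. After 6 days of treatment, viability was read by MTS uptake and CC50 was calculated.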

[8] = Selectivity index, ratio of CC50 for HepG2.2.15 cells to EC50 for HBV ayw1 infected in human HepG2(2.2.15) cells assessed as reduction in viral replication by measuring extracellular viral DNA copy; in short: as §2
Human alphaherpesvirus 3 [9] = assay: Antiviral activity against thymidine kinase expressing Varicella-Zoster virus Oka strain assessed as inhibition of plaque formation; format: functional; settings: Human alphaherpesvirus 3, strain Oka vaccine
In short: (§4)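 HEL fibroblast monolayers inoculated with 100 CCID50 HCMV (AD-169, Davis) or 20 PFU VZV (TK+ Oka, TK− 07-1). Adsorbed 1–2 h, inoculum removed, then incubated with compound dilutions. HCMV cytopathicity or VZV plaques scored once untreated infected controls reached completion. EC50 is 50% reduction. SI is CC50/EC50, and the potency ratio is the ratio of EC50s.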

[10] = Cytotoxicity against human PHA-stimulated PBMC assessed as cell viability by tetrazolium dye assay; format: cell-based
[11] = Cytotoxic activity against HEL cells assessed as reduction in cell proliferation after 3 days by coulter counting method; format: cell-based; settings: human
In short: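 HEL cells seeded at 5 × 10^3/well, grown 24 h, then given compound for 3 days at 37 °C. Cell number counted by Coulter counter. CC50 is 50% reduction of proliferation relative to untreated controls, read from graphic plots.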

[12] = Selectivity index, ratio of CC50 for human PHA-stimulated PBMCs to IC50 for CCR5 tropic HIV1 BaL infected in human PHA-stimulated PBMC
Human alphaherpesvirus 3 [13] = assay: Antiviral activity against thymidine kinase deficient Varicella-Zoster virus 07-1 infected in HEL cells assessed as inhibition of plaque formation; format: functional, cell-based; settings: Human alphaherpesvirus 3, 07-1, HEL; in short: as §4
[14] = system: Human immunodeficiency virus 1; assay: Antiviral activity against CCR5 tropic HIV1 BaL infected in human TZM-bl cells assessed as inhibition of virus-induced cytopathic effect preincubated with cells for 30 mins followed by viral infection measured after 48 hrs in presence of p-24 HIV-1 Ag by luciferase reporter gene assay; format: functional, cell-based; settings: Human immunodeficiency virus 1, BaL; in short: as §3
Human betaherpesvirus 5 [15] = assay: Antiviral activity against Human cytomegalovirus AD169 infected in HEL cells assessed as inhibition of virus-induced cytopathic effect; format: functional, cell-based; settings: Human betaherpesvirus 5, AD169, HEL; in short: as §4
[16] = Cytotoxic activity against HEL cells assessed as alteration of cell morphology after 3 days by microscopic method; format: cell-based; settings: human
In short: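 HEL cells with compound; MCC is the lowest concentration giving microscopically detectable alteration of cell morphology.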

Human betaherpesvirus 5 [17] = assay: Antiviral activity against HCMV Davis strain infected in HEL cells assessed as inhibition of virus-induced cytopathic effect; format: functional, cell-based; settings: Human betaherpesvirus 5, Davis; in short: as §4
[18] = Selectivity index, ratio of CC50 for human TZM-bl cells to EC50 for CXCR4-tropic HIV-1 NL4-3 infected in human TZM-bl cells; format: toxicity, cell-based; settings: read-out: Ratio CC50/EC50

Compound | Ratio CC50/IC50 [1] | CC50 [2] [µM] | IC50 [3] [µM] | EC50 (Hepatitis B virus) [µM] | EC90 (Hepatitis B virus) [µM] | selectivity ratio [4] | EC50 [5] [µM] | IC50 [6] [µM] | CC50 [7] [µM] | Ratio CC50/EC50 [8] | EC50 (Human alphaherpesvirus 3 [9]) [µM] | CC50 [10] [µM] | CC50 at 72 h [11] [µM] | Ratio CC50/IC50 [12] | EC50 (Human alphaherpesvirus 3 [13]) [µM] | EC50 [14] [µM] | EC50 (Human betaherpesvirus 5 [15]) [µM] | MCC at 72 h [16] [µM] | EC50 (Human betaherpesvirus 5 [17]) [µM] | selectivity ratio [18]
Nc1nc(O)c2ncn(C[C@@H](CF)OCP(=O)(O)O)c2n1 | 130 | > 100 | 0.28 | 0.59 | 42.7 | > 26 | 4.81 | 1.14 | > 100 | >169 | 15.5 | 36.4 | 65.4 | 32 | 12.5 | 3.79 | 127 | > 311 | 57 | > 21
CCCCCOC(=O)C[C@H](NP(=O)(CO[C@@H](CF)Cn1cnc2c(N)ncnc21)Oc1ccccc1)C(=O)OCCCCC (stereo partly drawn) | >1388 | 37.6 | 0.026 | 1.06 | 16.9 | 342 | 0.14 | 0.33 | 33 | 31 | 3.81 | 36.1 | 7.47 | 109 | 8.24 | 0.11 | > 31.4 | 157 | > 31.4 | 269
CCCCCOC(=O)C[C@H](NP(=O)(CO[C@H](CF)Cn1ccc(N)nc1=O)Oc1ccccc1)C(=O)OCCCCC (stereo partly drawn) |  | 69 |  | 41.9 | > 100 | < 1 | > 69 |  | 46.3 | 1 | 3.15 |  | 74.7 |  | 1.32 | > 69 | 0.76 | 163 | 2.02 | < 1
Nc1ccn(C[C@@H](CF)OCP(=O)(O)O)c(=O)n1 |  | > 100 |  | > 100 | > 100 | > 1 | 41.9 |  | > 100 | 1 | 71.1 |  | > 356 |  | 71.1 | 68.5 | 143 | > 356 | 27.1 | > 2
Nc1ncnc2c1ncn2C[C@H](CF)OCP(=O)(O)O | 23 | > 100 | 4.04 | 11.2 | > 100 | > 3 | 29.2 | 11.9 | > 100 | >9 | 172 | 93.9 |  | 8 | > 328 | 30.7 | > 328 | > 328 | > 328 | > 3
Nc1nc(O)c2ncn(C[C@H](CF)OCP(=O)(O)O)c2n1 | 66 | > 100 | 1.42 | 0.49 | 82.5 | > 15 | 4.57 | 6.41 | > 100 | >204 | 62.3 | 93.1 |  | 14.5 | 62.3 | 6.65 | 139 | > 311 | 62.3 | > 22
Nc1nc2c(ncn2COCCO)c(=O)[nH]1 [ACYCLOVIR] |  |  |  |  |  |  |  |  |  |  | 3.02 |  | > 444 |  | 20.7 |  |  | > 444 |  | 
O=c1[nH]c(=O)n([C@H]2C[C@H](O)[C@@H](CO)O2)cc1/C=C/Br [BRIVUDINE] |  |  |  |  |  |  |  |  |  |  | 0.055 |  | > 300 |  | 5.21 |  |  | > 300 |  | 
Nc1ccn(C[C@@H](CO)OCP(=O)(O)O)c(=O)n1 [CIDOFOVIR] |  |  |  |  |  |  |  |  |  |  |  |  | > 358 |  |  |  | 2.49 | > 358 | 3.74 | 
Nc1nc2c(ncn2COC(CO)CO)c(=O)[nH]1 [GANCICLOVIR] |  |  |  |  |  |  |  |  |  |  |  |  | > 391 |  |  |  |  | > 391 | 16.5 | 
CC(C)OC(=O)[C@H](C)N[P@](=O)(CO[C@H](C)Cn1cnc2c(N)ncnc21)Oc1ccccc1 [TENOFOVIR ALAFENAMIDE] | 1320 |  | 0.001 |  |  |  |  | 0.01 |  |  |  | 1.32 |  | 132 |  |  |  |  |  | 
